Experimental data as given in ChEMBL document CHEMBL3596117, “Identification of 3,5,6-substituted indolin-2-one's inhibitors of Aurora B by development of a luminescent kinase assay” (Bioorg Med Chem Lett, 2015).

Target: T1, Aurora kinase B (Homo sapiens, UniProt Q96GD4)
Assay: Inhibition of aurora B kinase (unknown origin) at 10 uM using ATP and SB2 substrate incubated at 37 degC for 2 hrs by kinase-Glo reagent based luminescent kinase assay
Summary of the method: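 Aurora B at 300 ng/well with ATP and peptide substrate SB2 at the optimized levels. DMSO was kept below 2% by volume. Activity was read by Kinase-Glo luminescence, which measures the ATP left after the reaction.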

T1 sequence (Q96GD4 whole entry): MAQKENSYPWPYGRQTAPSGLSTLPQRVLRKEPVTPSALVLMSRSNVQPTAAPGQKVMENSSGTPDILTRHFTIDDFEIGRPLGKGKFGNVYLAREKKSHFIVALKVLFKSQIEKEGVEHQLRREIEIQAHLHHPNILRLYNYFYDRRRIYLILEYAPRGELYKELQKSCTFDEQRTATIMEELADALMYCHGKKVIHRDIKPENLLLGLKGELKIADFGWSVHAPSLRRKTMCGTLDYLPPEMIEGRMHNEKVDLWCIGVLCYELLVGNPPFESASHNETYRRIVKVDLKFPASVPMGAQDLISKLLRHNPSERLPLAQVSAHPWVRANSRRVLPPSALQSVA

Row | SMILES | inhibition [%]
1 | C=CCNC(=S)Nc1cc2c(cc1Oc1cc(C)cc(C)c1)C(Cc1ccccc1)C(=O)N2 (stereo not given) | < 30
2 | Cc1cc(C)cc(Oc2cc3c(cc2NS(=O)(=O)c2ccc(F)cc2)NC(=O)C3Cc2ccccc2)c1 (stereo not given) | < 30
3 | C=CCNC(=S)Nc1cc2c(cc1N(CCC)CCC)/C(=C/c1ccc3c(c1)OCO3)C(=O)N2 | 31
4 | CCCCCCCNC(=O)Nc1cc2c(cc1N1CCN(C(=O)OCC)CC1)/C(=C/c1ccc[nH]1)C(=O)N2 | < 30
5 | CCCC1(C(=O)OCC)C(=O)Nc2cc(NC(C)=O)c(N3CCN(c4cccc(C)c4C)CC3)cc21 (stereo not given) | < 30
6 | O=C(Nc1ccc(C(F)(F)F)cc1)Nc1cc2c(cc1N1CCCC1)/C(=C/c1ccc[nH]1)C(=O)N2 | 97
7 | C=CCC1C(=O)Nc2cc(NC(=S)Nc3ccccc3OC)c(N(CCC)CCC)cc21 (stereo not given) | 35
8 | CCc1ccc(Oc2cc3c(cc2NS(=O)(=O)c2ccc(C)cc2)NC(=O)C3)cc1 | < 30
9 | CCC/C=C1\C(=O)Nc2cc(NC(C)=O)c(N(CC)CC)cc21 | < 30
10 | O=C(Nc1ccc(C(F)(F)F)cc1)Nc1cc2c(cc1N1CCCC1)/C(=C/c1cccs1)C(=O)N2 | 47
11 | Cc1cc(C)cc(Oc2cc3c(cc2NC(=O)Nc2ccc(OC(F)(F)F)cc2)NC(=O)C3Cc2ccccc2)c1 (stereo not given) | < 30
12 | CCN(CC)c1cc2c(cc1NC(C)=O)NC(=O)/C2=C\c1cccs1 | < 30
13 | CCN(CC)c1cc2c(cc1NC(C)=O)NC(=O)/C2=C\c1ccc[nH]1 | 83
14 | CCN(CC)c1cc2c(cc1NC(C)=O)NC(=O)/C2=C\c1ccccn1 | < 30

Continued, values first:

Row | inhibition [%] | SMILES
15 | < 30 | CCCCC1C(=O)Nc2cc(NC(=O)Nc3ccc(F)cc3)c(N3CCOCC3)cc21 (stereo not given)
16 | < 30 | C=CCC1C(=O)Nc2cc(NC(=O)Nc3ccc(F)cc3)c(N(CCC)CCC)cc21 (stereo not given)
17 | < 30 | O=C1Cc2cc(N3CCOCC3)c(NC(=O)Nc3ccc(F)cc3)cc2N1
18 | < 30 | COc1ccc(/C=C2\C(=O)Nc3cc(NC(C)=O)c(N4CCOCC4)cc32)cc1
19 | < 30 | CCCC1(C(=O)OCC)C(=O)Nc2cc(NC(=O)Nc3ccc(F)cc3)c(N3CCN(c4cccc(C)c4C)CC3)cc21 (stereo not given)
20 | 65 | O=C(Nc1ccc(F)cc1)Nc1cc2c(cc1N1CCOCC1)/C(=C/c1ccc(F)cc1)C(=O)N2
21 | < 30 | CC(=O)Nc1cc2c(cc1N1CCOCC1)/C(=C/c1ccco1)C(=O)N2

Target: T1, Aurora kinase B
Assay: Inhibition of aurora B kinase (unknown origin) using ATP and SB2 substrate incubated at 37 degC for 2 hrs by kinase-Glo reagent based luminescent kinase assay
Summary of the method: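 Aurora B at 300 ng/well with ATP and peptide substrate SB2 at optimized levels, DMSO below 2% by volume. Kinase activity was quantified by Kinase-Glo luminescence of the ATP remaining after the reaction. The assay was validated with 48 enzyme-containing and 48 enzyme-free wells for the Z′-factor. IC50 values were derived from this luminescent assay.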

Row | SMILES | IC50 [nM]
22 | O=C(Nc1ccc(C(F)(F)F)cc1)Nc1cc2c(cc1N1CCCC1)/C(=C/c1ccc[nH]1)C(=O)N2 | 1800
23 | CCN(CC)c1cc2c(cc1NC(C)=O)NC(=O)/C2=C\c1ccc[nH]1 | 2500

Next, values leading:

Row | IC50 [nM] | SMILES
24 | 8200 | O=C(Nc1ccc(F)cc1)Nc1cc2c(cc1N1CCOCC1)/C(=C/c1ccc3c(c1)OCO3)C(=O)N2
25 | 3300 | O=C(Nc1ccc(F)cc1)Nc1cc2c(cc1N1CCOCC1)/C(=C/c1ccc[nH]1)C(=O)N2
